# Test results published in the RNAGym collection of RNA variant scans (doi:10.1126/science.aae0568).
# Fewer inactive variants are shown than the library holds.
# B1: tRNA (parent)
# chain: GUUCCGUUGGCGUAAUGGUAACGCGUCUCCCUCCUAAGGAGAAGACUGCGGGUUCGAGUCCCGUACGGAACG
# Variants of: B1
# Assay: yeast fitness relative to wild type (ratio to wild type); higher = fitter; tRNA-Arg(CCU), competitive growth, 37 C, YPD
# How it was run: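 The tRNA-Arg(CCU) gene variants were made by chemical synthesis with a 3% per-site mutation rate at 69 sites and inserted at the native genomic locus of Saccharomyces cerevisiae. After pooling, the strains were competed in YPD at 37°C for 24 hours in six parallel replicates. Gene amplicons from the start population and each end population were read by 100-nucleotide paired-end sequencing, and Darwinian fitness relative to wild type was taken from genotype frequency changes. Genotypes needed ≥ 100 starting reads, and estimates < 0.5 were set to 0.5.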
row,Variant,yeast fitness
1,GUUCCGUUGGCGUAAUGGUAAGGUGUCUCCCUCCUAAGGAGAACACUGCGGGUUCGAGUCCCGUACGGAACG [C22G C24U G44C],0.59
2,GUUCCGUUGGCGUAAUGGUAAAGCGUCUCCCUCCUAAGGAGAAGACAGCGGGUUCGAGUCCCCUACGGAACG [C22A U47A G63C],≤ 0.5
3,GUUCCGUUGGCGUAAUGGUAAAGCGUCUCCCUCCUAAGGAGAAGACUGCGGGUUCGAGCCCCGUACGGAACG [C22A U59C],0.814
4,GUUCCGUUGGCGUAAUGGUAAGGUGUCUCCCUCCUAAGGAGAAGACUGCCGGUUCGAGUCCCGUACGGAACG [C22G C24U G50C],≤ 0.5
5,GUUCCGUUGGCGUAAUGGUAAGGCGUCUCCCUCCUACGGAGGAGACUGCGGGUUCGAGUCCCGUACGGAACG [C22G A37C A42G],≤ 0.5
6,GUUCCGUUGGCGUAAUGGUAAGGCGUCUCCCUCCUAAGGAGACGACUGCGGGUUGGAGUCCCGUACGGAACG [C22G A43C C55G],0.577
7,GUUCCGUUGGCGUAAUGGUAAGGGGUCUCCCUCCUAAGGAGAAGACUGCAGGUUCGAGUCCCGUACGGAACG [C22G C24G G50A],0.694
8,GUUCCGUUGGCGUAAUGGUAAGGCGUUUCCCUCCUAAGGAGAGGACUGCGGGUUCGAGUCCCGUACGGAACG [C22G C27U A43G],0.623
9,GUUCCGUUGGCGUAAUGGUAAGGCGUCUCCCUCCUGCGGAGAAGAAUGGGGGUUCGAGUCCCGUACGGAACG [C22G A36G A37C C46A C49G],≤ 0.5
10,GUUCCGUUGGCGUAAUGGUAAGGCGUGUCCGUCCUAAGGAGAAGACUGCGGGUUCAAGUCGCGUACGGUACG [C22G C27G C31G G56A C61G A69U],≤ 0.5
11,GUUCCGUUGGCGUAAUGGUAAGGGGUCUUCCUUCUACGGAGAAGACUGCGGAUUCGAGUCCCGUACGGAACG [C22G C24G C29U C33U A37C G52A],0.625
12,GUUCCGUUGGCGUAAUGGUAAGGCGUGUCCCUCCUAAGGAGAAGACUGCGGGUCCGAGUCCCGUAUGGAACG [C22G C27G U54C C66U],≤ 0.5
13,GUUCCGUUGGCGUAAUGGUAAGGCGUCUACCUCCUAUGGAGAAGACUGAGGGUUCGAGUCCCGUACGGAACG [C22G C29A A37U C49A],≤ 0.5
14,GUUCCGUUGGCGUAAUGGUAAGGCGUCUCCCUCCUAAGGUGAUGACUGCGGGUUCGAGUCCCGUACGGAACG [C22G A40U A43U],0.503
15,GUUCCGUUGGCGUAAUGGUAAGGCGUCUCCCUCCUAAGGUGACGACUGCGGGUUCGAGUCCCGUACGGAACG [C22G A40U A43C],0.698
16,GUUCCGUUGGCGUAAUGGUAAGGCGUCUCCCUCCUAAGGAGAGGACUGCGGGUUCGAGUCCCGUACGGAACG [C22G A43G],0.702
17,GUUCCGUUGGCGUAAUGGUAAGGCGUCUCCCUCCUAAGGAGACGACUGCGGGUUCGAGUCCCGUACGGAACG [C22G A43C],0.708
18,GUUCCGUUGGCGUAAUGGUAAGGCGUGUGCCUCAUAAGGAGAACACUGCGGGUUCAGGUCCCGUACGGAACG [C22G C27G C29G C34A G44C G56A A57G],0.529
19,GUUCCGUUGGCGUAAUGGUAAGGCGUCUCCCUCCUAAGGAGCAGACUGCGGGUUCGAGUCCCGUAGUGAACG [C22G A42C C66G G67U],≤ 0.5

row,Variant,yeast fitness
1,GUUCCGUUGGCGUAAUGGUAAGGCGUGUGCCUCAUGAGGAGAUGACUGCGGGUUCGAGUCCCGUUCGGAACG [C22G C27G C29G C34A A36G A43U A65U],≤ 0.5
2,GUUCCGUUGGCGUAAUGGUAAGGGGUCUCCCACCUAAGGAGAAGACUGCGGGUUCGAGUCCCGUAUGGAACG [C22G C24G U32A C66U],≤ 0.5
3,GUUCCGUUGGCGUAAUGGUAAGGCGUCUCCCUCCUAGGGAGAAGACUGCGGGUUCGAGUCCCGUACGGAACG [C22G A37G],0.697
4,GUUCCGUUGGCGUAAUGGUAAGGCGUCUCCCUCCUAAGGAGAAGACUGCGGGUUCGAGUCCCGUACGGGACG [C22G A69G],0.952
5,GUUCCGUUGGCGUAAUGGUAAGGCGUUUCCCUACUCAGGAGAGGACUGCGGGUUGGAGUCCCGUACGGAACG [C22G C27U C33A A36C A43G C55G],≤ 0.5
6,GUUCCGUUGGCGUAAUGGUAAGGCGUUUCUCUCCUAGGGAGAUGACUGCGGGUUCGAGUCCCGUACAGAACG [C22G C27U C30U A37G A43U G67A],≤ 0.5
7,GUUCCGUUGGCGUAAUGGUAAGGCGUCUCCCUCCUCAGGAGAAGACUGCGGGUCUGAGUACGGUACGGUACG [C22G A36C U54C C55U C60A C62G A69U],≤ 0.5
8,GUUCCGUUGGCGUAAUGGUAAGGCGUCUCCCUCCUAAGGAGAAGACUGCGGGUUCGUGUCCCGUACGGAACG [C22G A57U],0.619
9,GUUCCGUUGGCGUAAUGGUAAGGCGUCUCCCUCCUAAGGAGAAGUCUGCGGGUUCGAGUCCCGUCCGGAACG [C22G A45U A65C],0.534
10,GUUCCGUUGGCGUAAUGGUAAGGCGUCUCCCUCCUCAGGAGAAGACUGCGGGUUCGAGUCCCGUACGGAACG [C22G A36C],0.585
11,GUUCCGUUGGCGUAAUGGUAAGGCGUCUCCCUCCUAAGGAGAAGACUGCGGGUUCGAGUCCCGUACGGAACG [C22G],0.988
12,GUUCCGUUGGCGUAAUGGUAAGGCGUGUCCGUCCUAAGGAGAAGACUGCGGGUUCGAGUCCCGUACGGUACG [C22G C27G C31G A69U],0.554
13,GUUCCGUUGGCGUAAUGGUAAGGUGUCUCCCUCCUACGGAGAAGACUGCGGGUUCGAGUCCCGUACGGAACG [C22G C24U A37C],≤ 0.5
14,GUUCCGUUGGCGUAAUGGUAAGGCGUCUCCCUCCUAAGGAGACGAAUGCGGGUUCGAGUCGCGUACGGACCG [C22G A43C C46A C61G A70C],≤ 0.5
15,GUUCCGUUGGCGUAAUGGUAAGGCGUUUCCCUCCUAAGGAGAAGACUGCGGGUUCGAGUCCCGUACGGAUCG [C22G C27U A70U],0.678
16,GUUCCGUUGGCGUAAUGGUAAGGCGUGUCCCUCCUAGAGAGAAGACUGCGGGUUCGAGUCCCGUACGGAACG [C22G C27G A37G G38A],0.532
17,GUUCCGUUGGCGUAAUGGUAAGGCGUCUCCCUCCUAAGGAGAAGGCUGCGGGAUCGAGUCCCGUAGGGAACG [C22G A45G U53A C66G],0.565
18,GUUCCGUUGGCGUAAUGGUAAGGCGUCUGCCUCCUAAGGAGAAGACUGCGGGUUCGAGUCCCGUACGGAACG [C22G C29G],0.546
19,GUUCCGUUGGCGUAAUGGUAAGGGGUCUUCCUUCUACGGAGAAGACUGCGGAUUCGAGUCCCGUAUGGAACG [C22G C24G C29U C33U A37C G52A C66U],0.548
